The results in this text go back to publication PMC11529822 (Lab on a Chip, 2024).

In general, viability refers to the share of living cells, or the viability signal relative to a control.

Data set [1] in a line: Tissue chip bone marrow stroma compartment: viability of HS-5 cells in collagen. In kind it is cell-based, human. More on the design: AUC HS-5: unit not given beside the values. To be noted: human. In a few lines:
(§1)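 Tumour compartment: MDA-MB-231 spheroids (10 × 10^3 cells, formed 4 days before seeding) in 3.5 mg mL−1 collagen. Liver (HepG2/C3A) and stroma (HS-5) compartments: 15 × 10^3 single cells in the same collagen. Medium 1:1 EMEM:DMEM under rocker-driven gravity flow. Test compound medium from day 1, replenished every 2 days, 5 days total. Four concentrations including control, 2–4 replicates; single-dose runs at 50 μM. PrestoBlue 15% v/v, 1 h, ex 560/em 590 nm; AUC computed.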

A short description of data set [2]: Tissue chip liver compartment: viability of HepG2/C3A cells in collagen. In kind it is cell-based, human. The note with it: human. In a few lines: as §1
The subject of data set [3] is MDA-MB-231, HepG2/C3A and HS-5 cells. Kind of data set: Tissue chip dose response, summary across all three compartments. The class given is cell-based. The note with it: Homo sapiens, read-out: IC50 values across all compartments. The method, boiled down: as §1
The subject of data set [4] is MDA-MB-231 breast cancer cells. The class given is cell-based, human. To be noted: for IC50: Homo sapiens, MDA-MB-231, read-out: IC50 MDA-MB-231; for AUC MDA-MB-231: area under the dose-response curve, tissue chip, tumor compartment. The method, boiled down: as §1
The test system of data set [5] is HS-5 bone marrow stromal cells. The experiment in a line: Tissue chip bone marrow stroma compartment: viability of HS-5 cells in collagen. More on the design: AUC HS-5: unit not given beside the values. The note with it: for IC50: Homo sapiens, HS5, read-out: IC50 HS-5; for AUC HS-5: area under the dose-response curve, tissue chip, bone marrow stroma compartment. In kind it is cell-based, human. The method, boiled down: as §1

The next data set has as its system HepG2/C3A liver cells. The experiment in a line: Tissue chip liver compartment: viability of HepG2/C3A cells in collagen. In kind it is cell-based, human. The note with it: for IC50: Homo sapiens, HepG2/C3A, read-out: IC50 HepG2/C3A; for AUC HepG2/C3A: area under the dose-response curve, tissue chip, liver compartment. In a few lines: as §1

For the molecule `O=c1[nH]cc(F)c(=O)[nH]1` [5-FU, 5-fluorouracil], the results for the viability at 5 days, 50 μM in data set [1] and in data set [2] were 24% and 20%, respectively. For the same molecule, in data set [3], the IC50 was 1000 to 10000 nM.
Regarding `COc1cccc2c1C(=O)c1c(O)c3c(c(O)c1C2=O)C[C@@](O)(C(=O)CO)C[C@@H]3O[C@H]1C[C@H](N)[C@H](O)[C@H](C)O1` [Doxorubicin, doxorubicin], in data set [4], the IC50 came out at 5.5 nM and the “AUC MDA-MB-231” value is on record as 0.47. Also, in data set [5], the IC50 stood at 4.6 nM and the “AUC HS-5” value came out at 0.45. In addition, in the data set on HepG2/C3A liver cells, the IC50 is 231 nM and the “AUC HepG2/C3A” value was 0.72.
For `CC(=O)Nc1cccc(-n2c(=O)n(C3CC3)c(=O)c3c(Nc4ccc(I)cc4F)n(C)c(=O)c(C)c32)c1` [Trametinib, trametinib], in data set [4], the IC50 is 0.06 nM and the “AUC MDA-MB-231” value worked out at 0.63. In data set [5], the IC50 is more than 1000 nM and the “AUC HS-5” value is listed as 0.98. In addition, in the data set on HepG2/C3A liver cells, the IC50 was 12.2 nM and the “AUC HepG2/C3A” value is listed as 0.75.
